The source made the active and inactive calls. No cut-off for these calls is given here.
Experiments:
DMS-53 [1] = experiment: Antitumor activity against human DMS53 cells xenografted in BALB/c nu/nu mouse assessed as reduction in tumor weight at 8 mg/kg, iv administered for 5 days per week measured after 21 days (reference value: 0.830.11 g); assay type: functional, organism-based; parameters: dose 8 mg/kg
In short: (§1)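 Nude mice bearing DMS-53 xenografts began dosing once tumors reached 100 mm3. Agents given iv by tail vein 5 days/week in vehicle of 30% propylene glycol/saline, with vehicle controls. Net tumor volume followed for 21 days. Mice sacrificed on day 21 and tumors excised and wet-weighed.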

DMS-53 [2] = experiment: Antitumor activity against human DMS53 cells xenografted in BALB/c nu/nu mouse assessed as reduction in tumor weight at 4 mg/kg, iv administered for 5 days a week measured after 21 days (reference value: 0.830.11 g); assay type: functional, organism-based; parameters: dose 4 mg/kg; in short: as §1
DMS-53 [3] = experiment: Antitumor activity against human DMS53 cells xenografted in BALB/c nu/nu mouse assessed as reduction of tumor volume at 4 mg/kg, iv administered for 5 days a week measured after 21 days (RVb = 922 94 mm'3); assay type: functional, organism-based; parameters: dose 4 mg/kg; in short: as §1
DMS-53 [4] = experiment: Antitumor activity against human DMS53 cell xenografted BALB/c nu/nu mouse assessed as reduction in tumor volume at 10 mg/kg, po administered for 3 times a week measured after 20 days (reference value: 997 155 mm'3); assay type: functional, organism-based; parameters: dose 10 mg/kg
In short: (§2)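 DMS-53 xenograft nude mice gavaged 3 times/week with agent in 30% propylene glycol/saline or with vehicle alone. Net tumor volume followed for 20 days; the study ended when control tumors neared the 1000 mm3 ethical limit. Tumors excised and wet-weighed on day 20. n = 6–11 mice/condition, mean ± SD.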

DMS-53 [5] = experiment: Antitumor activity against human DMS53 cells xenografted in BALB/c nu/nu mouse assessed as reduction of tumor volume at 8 mg/kg, iv administered for 5 days a week measured after 21 days (RVb = 922 94 mm'3); assay type: functional, organism-based; parameters: dose 8 mg/kg; in short: as §1
DMS-53 [6] = experiment: Antitumor activity against human DMS53 cell xenografted BALB/c nu/nu mouse assessed as reduction in tumor volume at 20 mg/kg, po administered for 3 times a week measured after 20 days (reference value: 997 155 mm'3); assay type: functional, organism-based; parameters: dose 20 mg/kg; in short: as §2
SK-N-MC [7] = experiment: Antiproliferative activity at human SK-N-MC cells after 72 hrs by MTT assay; assay type: functional, cell-based
Mus musculus [8] = experiment: Toxicity in BALB/c nu/nu mouse xenografted with human DMS53 cells assessed as change in hematopoetic cells in splenic red pulp at 0.75 mg/kg, iv administered for 5 days a week measured after 21 days by hematoxylin and eosin staining method; assay type: organism-based, DMS-53; parameters: dose 0.75 mg/kg, route intravenous; details: in vivo, 504 h
In short: (§3)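 DMS-53 xenograft nude mice, dosed from 100 mm3 tumor volume. Reference chelator given iv via tail vein as the base form, 5 days/week for 21 days, vehicle 30% propylene glycol/saline. Organs taken at sacrifice on day 21, stained with H&E, Perls' and Gomori Trichrome, and examined by an independent veterinary pathologist.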

Mus musculus [9] = experiment: Toxicity in BALB/c nu/nu mouse xenografted with human DMS53 cells assessed as change in platelet count at 0.75 mg/kg, iv administered for 5 days a week measured after 21 days; assay type: organism-based, DMS-53; parameters: dose 0.75 mg/kg, route intravenous; details: in vivo, 504 h
In short: (§4)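 Nude mice carrying DMS-53 xenografts (treatment from 100 mm3) received iv tail-vein doses in 30% propylene glycol/saline, 5 days/week for 21 days. Hematological indices (RBC, hemoglobin, hematocrit, reticulocytes, WBC, platelets) were then compared with vehicle controls.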

Mus musculus [10] = experiment: Toxicity in BALB/c nu/nu mouse xenografted with human DMS53 cells assessed as change in reticulocyte count at 0.75 mg/kg, iv administered for 5 days a week measured after 21 days; assay type: organism-based, DMS-53; parameters: dose 0.75 mg/kg, route intravenous; details: in vivo, 504 h; in short: as §4
Mus musculus [11] = experiment: Toxicity in BALB/c nu/nu mouse xenografted with human DMS53 cells assessed as change in hemoglobin level at 0.75 mg/kg, iv administered for 5 days a week measured after 21 days; assay type: organism-based, DMS-53; parameters: dose 0.75 mg/kg, route intravenous; details: in vivo, 504 h
In short: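 DMS-53 xenografts in nude mice; dosing started at 100 mm3 tumor volume. Agents given iv via tail vein, 5 days/week for 21 days, vehicle 30% propylene glycol/saline, vehicle-treated controls. Mice sacrificed day 21. Body and organ weights and hematological indices recorded. Spleen, kidney, liver, heart, lungs and brain were stained with H&E, Perls' and Gomori Trichrome and read by an independent veterinary pathologist.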

Mus musculus [12] = experiment: Toxicity in BALB/c nu/nu mouse xenografted with human DMS53 cells assessed as change in RBC count at 0.75 mg/kg, iv administered for 5 days a week measured after 21 days; assay type: organism-based, DMS-53; parameters: dose 0.75 mg/kg, route intravenous; details: in vivo, 504 h
Mus musculus [13] = experiment: Toxicity in BALB/c nu/nu mouse xenografted with human DMS53 cells assessed as change in organ weight at 0.75 mg/kg, iv administered for 5 days a week measured after 21 days; assay type: organism-based, DMS-53; parameters: dose 0.75 mg/kg, route intravenous; details: in vivo, 504 h
In short: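 DMS-53 xenograft-bearing nude mice, treatment started at 100 mm3 tumour volume: iv tail-vein dosing in 30% propylene glycol/saline, 5 days/week for 21 days. Organs were weighed at sacrifice and compared with vehicle-control mice.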

Mus musculus [14] = experiment: Toxicity in human DMS53 cells xenografted BALB/c nu/nu mouse assessed as body weight change at 0.75 mg/kg, iv administered for 5 days a week measured after 21 days; assay type: organism-based, DMS-53; parameters: dose 0.75 mg/kg, route intravenous; details: in vivo, 504 h
In short: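 Body weights of DMS-53 xenograft-bearing nude mice were followed over 21 days of iv tail-vein dosing, 5 days/week, in 30% propylene glycol/saline, beginning at 100 mm3 tumour volume. Values are the average body weight per group.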

DMS-53 [15] = experiment: Antitumor activity against human DMS53 cells xenografted BALB/c nu/nu mouse assessed as reduction of tumor volume at 0.75 mg/kg, iv administered for 5 days a week measured after 21 days (RVb = 922 94 mm'3); assay type: functional, organism-based; parameters: dose 0.75 mg/kg; in short: as §1
MRC5 = experiment: Antiproliferative activity at human MRC5 cells after 72 hrs by MTT assay; assay type: functional, cell-based; details: MRC5, 72 h
A549 = experiment: Antiproliferative activity at human A549 cells after 72 hrs by MTT assay; assay type: functional, cell-based; details: Homo sapiens, A549, 72 h
DMS-53 [16] = experiment: Antiproliferative activity at human DMS53 cells after 72 hrs by MTT assay; assay type: functional, cell-based; details: Homo sapiens, DMS-53, 72 h
SK-N-MC [17] = experiment: Induction of 59Fe mobilization in human SK-N-MC cells at 25 uM after 3 hrs by gamma-scintillation counter; assay type: functional
In short: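 SK-N-MC cells prelabeled with 59Fe-transferrin (0.75 μM) for 3 h/37 °C, then washed four times on ice with ice-cold PBS. Cells reincubated with or without chelators (25 μM) for 3 h/37 °C. Released 59Fe given as % of cellular 59Fe. Mean ± SD of three experiments.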

SK-N-MC [18] = experiment: Inhibition to 59Fe uptake from 59Fe-transferrin in human SK-N-MC cells at 25 uM after 3 hrs; assay type: functional; parameters: scale not given: the % may be the effect or the level left
In short: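 SK-N-MC cells labeled with 59Fe-transferrin (0.75 μM) for 3 h/37 °C with or without chelators (25 μM). Cells washed four times on ice with ice-cold PBS. Internalized 59Fe separated with Pronase (1 mg/mL) and expressed as % of control. Mean ± SD of three experiments.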

Mus musculus [19] = experiment: Toxicity in BALB/c nu/nu mouse xenografted with human DMS53 cells assessed as cardiac fibrosis at 0.75 mg/kg, iv administered for 5 days a week measured after 21 days by […]; assay type: organism-based, Heart, DMS-53; parameters: dose 0.75 mg/kg, route intravenous; details: in vivo, 504 h
In short: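 DMS-53 xenograft nude mice given agents iv by tail vein 5 days/week in 30% propylene glycol/saline for 21 days. At sacrifice, heart sections were stained with Gomori Trichrome to detect fibrosis. Spleen, kidney, liver, heart, lungs and brain were also stained with H&E and Perls' and examined by an independent veterinary pathologist.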

Mus musculus [20] = experiment: Toxicity in BALB/c nu/nu mouse xenografted with human DMS53 cells assessed as change in lungs histology at 0.75 mg/kg, iv administered for 5 days a week measured after 21 days by hematoxylin and eosin staining method; assay type: organism-based, DMS-53; parameters: dose 0.75 mg/kg, route intravenous; details: in vivo, 504 h; in short: as §3
Mus musculus [21] = experiment: Toxicity in BALB/c nu/nu mouse xenografted with human DMS53 cells assessed as change in brain histology at 0.75 mg/kg, iv administered for 5 days a week measured after 21 days by hematoxylin and eosin staining method; assay type: organism-based, DMS-53; parameters: dose 0.75 mg/kg, route intravenous; details: in vivo, 504 h; in short: as §3
Mus musculus [22] = experiment: Toxicity in BALB/c nu/nu mouse xenografted with human DMS53 cells assessed as hepatocellular fibrosis at 0.75 mg/kg, iv administered for 5 days a week measured after 21 days by hematoxylin and eosin staining method; assay type: organism-based, DMS-53; parameters: dose 0.75 mg/kg, route intravenous; details: in vivo, 504 h
In short: (§5)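 Nude mice with DMS-53 xenografts dosed by tail-vein iv injection in 30% propylene glycol/saline, starting at 100 mm3 tumour volume, 5 days/week for 21 days. Spleen, kidney, liver, heart, lungs and brain were stained with H&E, Perls' (Fe loading) and Gomori Trichrome (fibrosis) by standard methods, and an independent veterinary pathologist examined them.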

Mus musculus [23] = experiment: Toxicity in BALB/c nu/nu mouse xenografted with human DMS53 cells assessed as hepatocellular necrosis at 3 mg/kg, iv administered for 5 days a week measured after 21 days by hematoxylin and eosin staining method; assay type: organism-based, DMS-53; parameters: dose 3 mg/kg, route intravenous; details: in vivo, 504 h; in short: as §5
Mus musculus [24] = experiment: Toxicity in BALB/c nu/nu mouse xenografted with human DMS53 cells assessed as hepatocellular necrosis at 0.75 mg/kg, iv administered for 5 days a week measured after 21 days by hematoxylin and eosin staining method; assay type: organism-based, DMS-53; parameters: dose 0.75 mg/kg, route intravenous; details: in vivo, 504 h; in short: as §5
Mus musculus [25] = experiment: Toxicity in BALB/c nu/nu mouse xenografted with human DMS53 cells assessed as vacuolation at 0.75 mg/kg, iv administered for 5 days a week measured after 21 days by hematoxylin and eosin staining method; assay type: organism-based, DMS-53; parameters: dose 0.75 mg/kg, route intravenous; details: in vivo, 504 h; in short: as §5

Structure (SMILES): CN(C(=S)NN=C(c1ccccn1)c1ccccn1)C1CCCCC1
- Activity (DMS-53 [1]): Active
- Activity (DMS-53 [2]): Active
- Activity (DMS-53 [3]): Active
- Activity (DMS-53 [4]): Active
- Activity (DMS-53 [5]): Active
- Activity (DMS-53 [6]): Active

Structure (SMILES): CNC(=S)N/N=C(\c1ccccc1)c1ccccn1
- IC50 (SK-N-MC [7]): 18 nM

Structure (SMILES): CN(C)C(=S)NN=C(c1ccccn1)c1ccccn1
- Activity (Mus musculus [8]): Non-toxic
- Activity (Mus musculus [9]): Non-toxic
- Activity (Mus musculus [10]): Non-toxic
- Activity (Mus musculus [11]): Non-toxic
- Activity (Mus musculus [12]): Non-toxic
- Activity (Mus musculus [13]): Non-toxic
- Activity (Mus musculus [14]): Non-toxic
- Activity (DMS-53 [15]): Active
- IC50 (MRC5): > 10 µM
- IC50 (A549): 20 nM
- IC50 (DMS-53 [16]): 10 nM
- Activity (SK-N-MC [17]): 45%
- Activity (SK-N-MC [18]): 3.5%
- Activity (Mus musculus [19]): Toxic
- Activity (Mus musculus [20]): Non-toxic
- Activity (Mus musculus [21]): Non-toxic
- Activity (Mus musculus [22]): Non-toxic
- Activity (Mus musculus [23]): Non-toxic
- Activity (Mus musculus [24]): Non-toxic
- Activity (Mus musculus [25]): Toxic

Structure (SMILES): Nc1ccn([C@@H]2O[C@H](CO)[C@@H](O)C2(F)F)c(=O)n1 [GEMCITABINE]
- IC50 (A549): 20 nM
- IC50 (DMS-53 [16]): 9 nM

Reference: ChEMBL document CHEMBL2203173 (J Med Chem, 2012)
